ChEMBL document CHEMBL4152188, “Design, synthesis and biological evaluation of C(4) substituted monobactams as antibacterial agents against multidrug-resistant Gram-negative bacteria” (Eur J Med Chem, 2018)
Converted amounts (≈) assume the structure as drawn.

What was measured:
Pseudomonas aeruginosa [1] = assay: Selectivity index, ratio of MIC for against IMP-4 producing Pseudomonas aeruginosa isolate 209471 to MIC for against IMP-4 producing Pseudomonas aeruginosa isolate 209471 in presence of BPL; format: functional
Pseudomonas aeruginosa [2] = assay: Antibacterial activity against IMP-4 producing Pseudomonas aeruginosa isolate 207272 after 18 hrs in presence of BPL by CLSI broth microdilution method; format: functional; conditions: isolate 207272, 18 h
In short: (§1)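 CLSI broth microdilution against clinical isolates (ESBL E. coli, KPC-2 MDR K. pneumoniae, IMP-4 MDR P. aeruginosa; five per species). Iron limitation: Mueller-Hinton broth supplemented with 16 mg/liter 2,2'-bipyridyl to complex iron and induce iron uptake systems. Read-out: MIC.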

Pseudomonas aeruginosa [3] = assay: Antibacterial activity against IMP-4 producing Pseudomonas aeruginosa isolate 209471 after 18 hrs in presence of BPL by CLSI broth microdilution method; format: functional; conditions: isolate 209471, 18 h; in short: as §1
Escherichia coli [4] = assay: Antibacterial activity against extended-spectrum beta-lactamase producing Escherichia coli isolate 208687 after 18 hrs in presence of BPL by CLSI broth microdilution method; format: functional; conditions: isolate 208687, 18 h; in short: as §1
[5] = Elimination half life in mouse liver microsomes at 0.1 uM pre-incubated with compound followed by NADPH addition and measured after 60 mins by LC-MS/MS analysis; format: ADME, microsome; conditions: read-out: beta t1/2
Escherichia coli [6] = assay: Selectivity index, ratio of MIC for against Escherichia coli isolate 210737 to MIC for Escherichia coli isolate 210737 in presence of BPL; format: functional
Pseudomonas aeruginosa [7] = assay: Antibacterial activity against IMP-4 producing Pseudomonas aeruginosa isolate 207272 after 18 hrs by CLSI broth microdilution method; format: functional; conditions: isolate 207272, 18 h
Klebsiella pneumoniae [8] = assay: Antibacterial activity against KPC-2 producing Klebsiella pneumoniae isolate 209735 after 18 hrs by CLSI broth microdilution method; format: functional; conditions: isolate 209735, 18 h
Escherichia coli [9] = assay: Antibacterial activity against extended-spectrum beta-lactamase producing Escherichia coli isolate 208687 after 18 hrs by CLSI broth microdilution method; format: functional; conditions: isolate 208687, 18 h
Klebsiella pneumoniae [10] = assay: Antibacterial activity against KPC-2 producing Klebsiella pneumoniae isolate 209632 after 18 hrs in presence of BPL by CLSI broth microdilution method; format: functional; conditions: isolate 209632, 18 h; in short: as §1
Pseudomonas aeruginosa [11] = assay: Antibacterial activity against IMP-4 producing Pseudomonas aeruginosa isolate 209471 after 18 hrs by CLSI broth microdilution method; format: functional; conditions: isolate 209471, 18 h
Klebsiella pneumoniae [12] = assay: Antibacterial activity against KPC-2 producing Klebsiella pneumoniae isolate 209632 after 18 hrs by CLSI broth microdilution method; format: functional; conditions: isolate 209632, 18 h
Klebsiella pneumoniae [13] = assay: Antibacterial activity against KPC-2 producing Klebsiella pneumoniae isolate 212229 after 18 hrs in presence of BPL by CLSI broth microdilution method; format: functional; conditions: isolate 212229, 18 h; in short: as §1
Klebsiella pneumoniae [14] = assay: Antibacterial activity against KPC-2 producing Klebsiella pneumoniae isolate 212423 after 18 hrs by CLSI broth microdilution method; format: functional; conditions: isolate 212423, 18 h
Escherichia coli [15] = assay: Selectivity index, ratio of MIC for against extended-spectrum beta-lactamase producing Escherichia coli isolate 106342 to MIC for extended-spectrum beta-lactamase producing Escherichia coli isolate 106342 in presence of BPL; format: functional
Pseudomonas aeruginosa [16] = assay: Selectivity index, ratio of MIC for against IMP-4 producing Pseudomonas aeruginosa isolate 212886 to MIC for against IMP-4 producing Pseudomonas aeruginosa isolate 212886 in presence of BPL; format: functional
Escherichia coli [17] = assay: Antibacterial activity against extended-spectrum beta-lactamase producing Escherichia coli isolate 106342 after 18 hrs in presence of BPL by CLSI broth microdilution method; format: functional; conditions: isolate 106342, 18 h; in short: as §1
Escherichia coli [18] = assay: Antibacterial activity against extended-spectrum beta-lactamase producing Escherichia coli isolate 209285 after 18 hrs by CLSI broth microdilution method; format: functional; conditions: isolate 209285, 18 h
[19] = Elimination half life in human liver microsomes at 0.1 uM pre-incubated with compound followed by NADPH addition and measured after 60 mins by LC-MS/MS analysis; format: ADME, microsome; conditions: read-out: beta t1/2
Klebsiella pneumoniae [20] = assay: Antibacterial activity against KPC-2 producing Klebsiella pneumoniae isolate 212423 after 18 hrs in presence of BPL by CLSI broth microdilution method; format: functional; conditions: isolate 212423, 18 h; in short: as §1
Pseudomonas aeruginosa [21] = assay: Selectivity index, ratio of MIC for against IMP-4 producing Pseudomonas aeruginosa isolate 208247 to MIC for against IMP-4 producing Pseudomonas aeruginosa isolate 208247 in presence of BPL; format: functional
Escherichia coli [22] = assay: Antibacterial activity against extended-spectrum beta-lactamase producing Escherichia coli isolate 106342 after 18 hrs by CLSI broth microdilution method; format: functional; conditions: isolate 106342, 18 h
Klebsiella pneumoniae [23] = assay: Selectivity index, ratio of MIC for against KPC-2 producing Klebsiella pneumoniae isolate 212232 to MIC for against KPC-2 producing Klebsiella pneumoniae isolate 212232 in presence of BPL; format: functional
Klebsiella pneumoniae [24] = assay: Antibacterial activity against KPC-2 producing Klebsiella pneumoniae isolate 212232 after 18 hrs in presence of BPL by CLSI broth microdilution method; format: functional; conditions: isolate 212232, 18 h; in short: as §1
Klebsiella pneumoniae [25] = assay: Antibacterial activity against KPC-2 producing Klebsiella pneumoniae isolate 212232 after 18 hrs by CLSI broth microdilution method; format: functional; conditions: isolate 212232, 18 h
Pseudomonas aeruginosa [26] = assay: Antibacterial activity against IMP-4 producing Pseudomonas aeruginosa isolate 209321 after 18 hrs in presence of BPL by CLSI broth microdilution method; format: functional; conditions: isolate 209321, 18 h; in short: as §1
Escherichia coli [27] = assay: Selectivity index, ratio of MIC for against extended-spectrum beta-lactamase producing Escherichia coli isolate 209285 to MIC for extended-spectrum beta-lactamase producing Escherichia coli isolate 209285 in presence of BPL; format: functional
Escherichia coli [28] = assay: Selectivity index, ratio of MIC for against extended-spectrum beta-lactamase producing Escherichia coli isolate 208687 to MIC for extended-spectrum beta-lactamase producing Escherichia coli isolate 208687 in presence of BPL; format: functional
Pseudomonas aeruginosa [29] = assay: Selectivity index, ratio of MIC for against IMP-4 producing Pseudomonas aeruginosa isolate 207272 to MIC for against IMP-4 producing Pseudomonas aeruginosa isolate 207272 in presence of BPL; format: functional
Escherichia coli [30] = assay: Antibacterial activity against Escherichia coli isolate 210737 after 18 hrs by CLSI broth microdilution method; format: functional; conditions: isolate 210737, 18 h
Pseudomonas aeruginosa [31] = assay: Selectivity index, ratio of MIC for against IMP-4 producing Pseudomonas aeruginosa isolate 209321 to MIC for against IMP-4 producing Pseudomonas aeruginosa isolate 209321 in presence of BPL; format: functional
Pseudomonas aeruginosa [32] = assay: Antibacterial activity against IMP-4 producing Pseudomonas aeruginosa isolate 208247 after 18 hrs in presence of BPL by CLSI broth microdilution method; format: functional; conditions: isolate 208247, 18 h; in short: as §1
Escherichia coli [33] = assay: Selectivity index, ratio of MIC for against extended-spectrum beta-lactamase producing Escherichia coli isolate 212648 to MIC for extended-spectrum beta-lactamase producing Escherichia coli isolate 212648 in presence of BPL; format: functional
[34] = Metabolic bioavailability in human liver microsomes at 0.1 uM pre-incubated with compound followed by NADPH addition and measured after 60 mins by LC-MS/MS analysis; format: ADME, microsome
Escherichia coli [35] = assay: Antibacterial activity against extended-spectrum beta-lactamase producing Escherichia coli isolate 209285 after 18 hrs in presence of BPL by CLSI broth microdilution method; format: functional; conditions: isolate 209285, 18 h; in short: as §1

MIC (Pseudomonas aeruginosa [2])	MIC (Pseudomonas aeruginosa [3])	MIC (Escherichia coli [4])	half-life at 0.1 µM [5]	MIC (Pseudomonas aeruginosa [7])	MIC (Klebsiella pneumoniae [8])	MIC (Escherichia coli [9])	MIC (Klebsiella pneumoniae [10])	MIC (Pseudomonas aeruginosa [11])	MIC (Klebsiella pneumoniae [12])	MIC (Klebsiella pneumoniae [13])	MIC (Klebsiella pneumoniae [14])	MIC (Escherichia coli [17])	MIC (Escherichia coli [18])	half-life at 0.1 µM [19]	MIC (Klebsiella pneumoniae [20])	Structure (SMILES)	Selectivity Index (Pseudomonas aeruginosa [1])	Selectivity Index (Escherichia coli [6])	Selectivity Index (Escherichia coli [15])	Selectivity Index (Pseudomonas aeruginosa [16])	further results
2 µg/mL	2 µg/mL	1 µg/mL	1.29 h	16 µg/mL (≈ 20.9 µM)	2 µg/mL (≈ 2.61 µM)	16 µg/mL (≈ 20.9 µM)	0.25 µg/mL	8 µg/mL (≈ 10.4 µM)	2 µg/mL (≈ 2.61 µM)	0.25 µg/mL	2 µg/mL (≈ 2.61 µM)	8 µg/mL	16 µg/mL (≈ 20.9 µM)	1.33 h	0.25 µg/mL	CC(C)C(O/N=C(\C(=O)N[C@@H]1C(=O)N(S(=O)(=O)O)[C@@H]1Cn1cc(COCc2cc(=O)c(O)cn2O)nn1)c1csc(N)n1)c1cc(=O)c(O)cn1O (stereo not given in full)	4	2	2	4	Selectivity Index (Pseudomonas aeruginosa [21]): 1; MIC (Escherichia coli [22]): 16 µg/mL (≈ 20.9 µM); Selectivity Index (Klebsiella pneumoniae [23]): 8; MIC (Klebsiella pneumoniae [24]): 0.25 µg/mL; MIC (Klebsiella pneumoniae [25]): 2 µg/mL (≈ 2.61 µM); MIC (Pseudomonas aeruginosa [26]): 4 µg/mL; Selectivity Index (Escherichia coli [27]): 2; Selectivity Index (Escherichia coli [28]): 16; Selectivity Index (Pseudomonas aeruginosa [29]): 8; MIC (Escherichia coli [30]): 16 µg/mL (≈ 20.9 µM); Selectivity Index (Pseudomonas aeruginosa [31]): 2; MIC (Pseudomonas aeruginosa [32]): 4 µg/mL; Selectivity Index (Escherichia coli [33]): 2; Fh at 1 h, 0.1 µM [34]: 42.8%; MIC (Escherichia coli [35]): 8 µg/mL
8 µg/mL	16 µg/mL	0.25 µg/mL	6.25 h	16 µg/mL (≈ 28 µM)	2 µg/mL (≈ 3.51 µM)	0.5 µg/mL (≈ 0.876 µM)	0.25 µg/mL	16 µg/mL (≈ 28 µM)	2 µg/mL (≈ 3.51 µM)	0.125 µg/mL	2 µg/mL (≈ 3.51 µM)	0.25 µg/mL	0.5 µg/mL (≈ 0.876 µM)	4.52 h	0.5 µg/mL	CC(C)C(O/N=C(\C(=O)N[C@@H]1C(=O)N(S(=O)(=O)O)C12CCCC2)c1csc(N)n1)c1cc(=O)c(O)cn1O (stereo not given in full)	1	8	2	2	Selectivity Index (Pseudomonas aeruginosa [21]): 2; MIC (Escherichia coli [22]): 0.5 µg/mL (≈ 0.876 µM); Selectivity Index (Klebsiella pneumoniae [23]): 16; MIC (Klebsiella pneumoniae [24]): 0.06 µg/mL; MIC (Klebsiella pneumoniae [25]): 1 µg/mL (≈ 1.75 µM); MIC (Pseudomonas aeruginosa [26]): 8 µg/mL; Selectivity Index (Escherichia coli [27]): 1; Selectivity Index (Escherichia coli [28]): 2; Selectivity Index (Pseudomonas aeruginosa [29]): 2; MIC (Escherichia coli [30]): 0.5 µg/mL (≈ 0.876 µM); Selectivity Index (Pseudomonas aeruginosa [31]): 1; MIC (Pseudomonas aeruginosa [32]): 8 µg/mL; Selectivity Index (Escherichia coli [33]): 2; Fh at 1 h, 0.1 µM [34]: 71.6%; MIC (Escherichia coli [35]): 0.5 µg/mL
